Apaf-1 act = human Apaf-1 activation; O14727; Apaf-1 apoptosome caspase-3 activation, DEVD-Rh110 fluorescence; stronger effect = lower value; activity change, negative = activation, % at 20 µM; 0.31% of 330,000 active; AID 489031;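 active = activity change at or below -40% at 20 µM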
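Material: biochemical Apaf-1 apoptosome reconstitution; Medium: 20 mM HEPES buffer, pH 7.5, containing CHAPS and BSA; Reagent: dATP, cytochrome c, and (Z-DEVD)2-Rh110 caspase-3 substrate; Times: 30 min preincubation, 50 min reaction, room temperature; Signal: Rh110 fluorescence, excitation 480 nm, emission 540 nm; Measure: Caspase-3 activity via Apaf-1.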
Rh110 act interf = Rh110 signal interference in Apaf-1 activator counter-screen; 980 tested, under 10 active; fluorescence interference (activity change), % at 20 µM, hits read low; shares compounds with Apaf-1 act; Rh110 fluorescence interference, quenched caspase reaction, Ex480/Em540; AID 504616;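 active = mean activity change at or below -40% when tested at 20 µM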
Apaf-1 act conf2 = confirmation of human Apaf-1 activators; shares compounds with Apaf-1 act; reconstituted apoptosome caspase-3 activity, DEVD-Rh110 fluorescence; stronger effect = lower value; activity change, negative = activation, % at 20 µM; 5% of 980 active;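 active = mean activity change at or below -40%, meaning activation of 40% or more, at 20 µM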
Of the large screens only hits and unclear results are named; the others gave an inactive call (follow-up assays come after a bar, where shown). These entries were drawn from the full list.

Clc1ccc(OCCSc2nnnn2C2CCCCC2)cc1	none
CN1CCN(C2=C(Cl)C(=O)C(c3cnc(N4CCCCC4)s3)=C(Cl)C2=O)CC1	none
CC(C)CCOc1ccc(C(CC(N)=O)C(=O)O)cc1 (centres undefined)	Apaf-1 act -41 | Rh110 act interf inactive | Apaf-1 act conf2 inactive
CC[C@]12c3[nH]c4ccc(OC)cc4c3CCN1C(=O)C(CC(=O)NC/C=C(\C)CCC=C(C)C)C[C@@H]2C(=O)N1CCN(C(=O)c2ccco2)CC1 (some centres undefined)	none
COc1ccccc1N1C(C)=CC(=C(C#N)c2nc3ccccc3s2)C=C1C	none
COc1ccc(CN(C)C(=O)c2cc(S(=O)(=O)NCc3ccccc3)ccc2C)c(OC)c1	none
C[C@H](CO)N1C[C@H](C)[C@@H](CN(C)Cc2ccc(-c3ccccc3)cc2)Oc2c(NC(=O)Cc3ccccc3)cccc2C1=O	none
CN(C)CCCN(C(=O)c1ccc(S(=O)(=O)N2CCCC2)cc1)c1nc2ccc(Br)cc2s1	none
N#CC1(NC(=O)COC(=O)c2cc(O)c3ccccc3c2O)CCCCC1	none
COC(=O)c1c(C(C)=O)c(C)n(C)c1C	Apaf-1 act -343 | Rh110 act interf inactive | Apaf-1 act conf2 inactive
CCCN(CC(=O)Nc1ccccc1OC)C(=O)c1cc(S(=O)(=O)NCc2ccccc2)ccc1C	none
Cc1cccc(NC(=O)CCN2CCC(C)CC2)c1	Apaf-1 act -54.1 | Rh110 act interf inactive | Apaf-1 act conf2 inactive
O=C(NCc1ccccc1)c1ccc(CN(c2ccccn2)S(=O)(=O)c2ccccc2)cc1	Apaf-1 act -115 | Rh110 act interf inactive | Apaf-1 act conf2 inactive
C#CCOc1ccc(/C=C2/C(=O)N(c3cccc(C(=O)O)c3)N=C2C)cc1OC	none
O=C1c2ccccc2-c2onc3c(N4CCN(CCO)CC4)cc(N4CCN(C(=O)c5ccco5)CC4)c1c23	none
Cc1cc(C(=O)OCC(=O)Nc2ccccc2C#N)c(C)o1	Apaf-1 act -45 | Rh110 act interf inactive | Apaf-1 act conf2 inactive
CCN(CC)C(=O)C1CCCN(C(=O)Nc2ccc3nsnc3c2)C1 (centres undefined)	none
COC1=C(N)C(=O)c2nc(-c3nc(C(=O)O)c(C)c(-c4ccc(OC)c(OC)c4O)c3N)ccc2C1=O	none
Cc1noc(C)c1COc1ccccc1C(=O)N1CCN(c2cccc(Cl)c2)CC1	none
CCN1C(N(C)CCc2c[nH]c3ccccc23)=N[C@@H](c2cccc(C(F)(F)F)c2)C(C(=O)OC)=C1C	none
Cc1[nH]n(-c2ccccc2)c(=O)c1/C=N/NC(=O)c1cccc(F)c1	none
COc1ccc(CC(=O)NNS(=O)(=O)c2ccc([N+](=O)[O-])cc2)cc1OC	Apaf-1 act -479.1 | Rh110 act interf inactive | Apaf-1 act conf2 inactive
N#Cc1c(NC(=O)c2ccc(Br)o2)n(-c2ccccc2)c2nc3ccccc3nc12	none
CC1=C(CC(=O)c2ccccc2)C(=O)c2ccccc2C1=O	none
Cc1ccc(C)n1-c1nnc(N2CCC(C(=O)NCCCN3CC(C)CC(C)C3)CC2)s1 (centres undefined)	Apaf-1 act -402 | Rh110 act interf inactive | Apaf-1 act conf2 inactive
O=C(c1ccco1)[C@@H]1[C@@H]2C(=O)N(c3ccc(F)cc3)C(=O)[C@@H]2C2c3ccccc3C=CN21 (some centres undefined)	none
CC1=NN(c2ccc(F)cc2)C(=O)C1C(c1cccc(O)c1)c1c(C)[nH]n(-c2ccc(F)cc2)c1=O (centres undefined)	none
Cc1cc(N2CCN(c3ccc([N+](=O)[O-])c4cccnc34)CC2)c2ccccc2n1	none
N/C(=N\OC(=O)c1ccc(Cl)cc1Cl)c1cccnc1	none
CC1=NN(c2ccc(Cl)cc2)C(=O)C1C(c1cccc(O)c1)c1c(C)[nH]n(-c2ccc(Cl)cc2)c1=O (centres undefined)	none
Cc1cc(N(CCO)CCO)ccc1N=Nc1cc(F)ccc1F	none
CCN1CCN(Cc2ccc(NC(=O)c3ccc(C)c(NC(=O)c4csc(-c5ccncc5)n4)c3)cc2C(F)(F)F)CC1	none
COc1ccc(C)cc1NC(=O)COC(=O)C1COc2ccccc2O1 (centres undefined)	Apaf-1 act -52.9 | Rh110 act interf inactive | Apaf-1 act conf2 inactive
CCCCN(CC)S(=O)(=O)c1ccc(C(=O)N(CCCN(C)C)c2nc3cc(C)cc(C)c3s2)cc1	none
CSc1ccc(/C=N/NC(=O)CNc2cccc3ccccc23)cc1	none
Cc1cc2c(N)cccc2nn1	none
Cc1ccc(-c2csc(NC(=O)C3=NN(C4CCS(=O)(=O)C4)C(=O)CC3)n2)cc1 (centres undefined)	Apaf-1 act -58 | Rh110 act interf inactive | Apaf-1 act conf2 inactive
COc1ccc(OC)c(NC(=S)N2CCN(C/C=C/c3ccccc3)CC2)c1	Apaf-1 act -300 | Rh110 act interf inactive | Apaf-1 act conf2 inactive
COc1ccc(N2C(=O)CCC(C(=O)O)C2c2ccccc2OC)cc1 (centres undefined)	Apaf-1 act -172 | Rh110 act interf inactive | Apaf-1 act conf2 inactive
